Laboratory results from ChEMBL document CHEMBL1142384, “Gamma-carboline derivatives with anti-bovine viral diarrhea virus (BVDV) activity” (Bioorg Med Chem, 2008).

Columns and labels:
HL-60 = test: Growth inhibition of human HL60 cells; type: functional, cell-based
[1] = system: Bovine viral diarrhea virus 1; test: Antiviral activity against BVDV infected in MDBK cells assessed as reduction in viral induced cell destruction by MTT assay; type: functional, organism-based; settings: Bovine viral diarrhea virus isolates and strains
How it was run: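 BVDV (Nose strain) infected MDBK cells (1 × 10^4 cells/well) at multiplicity of infection 0.01. Cells incubated at 37 °C with various compound concentrations for 3 days. Viability of infected cells read by MTT.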

[2] = Cytotoxicity against mock-infected MDBK cells by LDH method; type: cell-based, Bos taurus; settings: cattle
How it was run: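 Mock-infected MDBK cells (1 × 10^4 cells/well) incubated at 37 °C with various compound concentrations for 3 days. Viability measured by the LDH method.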

[3] = Selectivity index, ratio of CC50 for MDBK cells to EC50 for BVDV infected in MDBK cells; type: functional
How it was run: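 MDBK cells (1 × 10^4/well) were infected with BVDV Nose strain at MOI 0.01, or mock-infected, and held at 37 °C with various compound concentrations for 3 days. EC50 was taken from the reduction of virus-induced cell destruction, measured as MTT viability of infected cells. CC50 was taken from the reduction of viable cell number, measured by LDH in mock-infected cells. SI = CC50/EC50.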

| Structure (SMILES) | IC50 (HL-60) | EC50 [1] | CC50 [2] | Ratio CC50/EC50 [3] |
| --- | --- | --- | --- | --- |
| c1ccc2c(c1)[nH]c1ccncc12 | 11.4 µM | 2 µM | 40 µM | – |
| c1ccc2c(c1)[nH]c1cccnc12 | – | > 100 µM | > 100 µM | – |
| CCn1c2ccccc2c2cnccc21 | – | 2 µM | 29 µM | – |
| Cc1nccc2[nH]c3ccccc3c12 | 15.3 µM | 0.58 µM | 9.7 µM | 16.7 |
| Cn1c2ccccc2c2cnccc21 | – | 0.26 µM | 29 µM | 111.5 |
| c1ccc2c(c1)[nH]c1ncccc12 | – | 93 µM | > 100 µM | – |
| Cc1cccc2c1[nH]c1ccncc12 | – | 1.7 µM | 24 µM | 14.1 |
| Cc1cc2[nH]c3ccccc3c2cn1 | – | 2.2 µM | 70 µM | 31.8 |
| CCCn1c2ccccc2c2cnccc21 | – | 8.2 µM | 26 µM | – |
| CC(C)n1c2ccccc2c2cnccc21 | – | 11 µM | 30 µM | – |
| Cc1ccc2c(c1)[nH]c1ccncc12 | – | 1.1 µM | 24 µM | 21.8 |
| Cc1ccc2[nH]c3ccncc3c2c1 | – | 3 µM | 12 µM | 4 |
| c1ccc(Cn2c3ccccc3c3cnccc32)cc1 | – | 8.7 µM | 11 µM | – |
| CCCCn1c2ccccc2c2cnccc21 | – | 9.2 µM | 14 µM | – |
| Cc1cccc2[nH]c3ccncc3c12 | – | 1.2 µM | 16 µM | 13.3 |
| CCCCCCn1c2ccccc2c2cnccc21 | – | > 7.4 µM | 7.4 µM | – |
| Cn1ccc2nc3ccccc3c-2c1 | – | 4.3 µM | 65 µM | 15.1 |
| Cc1cncc2c1[nH]c1ccccc12 | – | 0.55 µM | 21 µM | 38.2 |
| CCN(CC)CCn1c2ccccc2c2cnccc21 | – | 8.9 µM | 10 µM | – |
| c1ccc2c(c1)[nH]c1ccccc12 [CARBAZOLE] | – | 64 µM | > 100 µM | – |
| c1ccc2c(c1)oc1ccccc12 [DIBENZOFURAN] | – | 58 µM | > 100 µM | – |
| c1ccc2c(c1)Cc1ccccc1-2 [FLUORENE] | – | 71 µM | > 100 µM | – |
| c1ccc2c(c1)[nH]c1cnccc12 [NORHARMANE] | – | 8.8 µM | 78 µM | – |
